Experimental data collected from several papers.
Lines come from different studies, so protocols differ.
JAK1 JH2: Tyrosine-protein kinase JAK1, JH2 (JAK1, Homo sapiens, UniProt P23458)
JAK1 JH1: Tyrosine-protein kinase JAK1, JH1 (JAK1, Homo sapiens, UniProt P23458)
JAK1: Tyrosine-protein kinase JAK1 (JAK1, Homo sapiens, UniProt P23458)

SMILES	target	effect on	technique	tested at	remaining binding [%]
CCN1CCN(Cc2ccc(C(=O)Nc3ccc(C)c(Oc4ccc5c(c4)CC(=O)N5)c3)cc2C(F)(F)F)CC1	JAK1 JH2	binding	competition with immobilised ligand	1 µM	100
O=C(Nc1c[nH]nc1C(=O)NC1CCNCC1)c1cc(F)cc(F)c1	JAK1 JH2	binding	competition with immobilised ligand	1 µM	82
CS(=O)(=O)N1CCCC(NC(=O)[C@H](CCC2CCCCC2)NC(=O)c2ccc(CNC(=O)c3cnc4ccccn34)cc2)C1 (stereo partly drawn)	JAK1 JH2	cell-free assay	competition with immobilised ligand	0.1 µM	100
COc1cnc(Nc2cccc(S(N)(=O)=O)c2)nc1N1CCN(c2ccccc2)C(=O)C1	JAK1 JH1	binding	competition with immobilised ligand	1 µM	85
CO[C@H]1CC[C@H](CNc2ccc(S(=O)(=O)NC(=O)c3ccc(N4CCN(CC5=C(c6ccc(Cl)cc6)CC(C)(C)CC5)CC4)cc3Oc3cnc4[nH]ccc4c3)cc2[N+](=O)[O-])CC1	JAK1 JH2	cell-free assay	competition with immobilised ligand	1 µM	100
O=C(c1ccc(Nc2ncc(Cl)c(-c3ccc(Cl)s3)n2)cc1)N1CCC(N2CCCC2)CC1	JAK1 JH1	binding	competition with immobilised ligand	1 µM	8.6
N[C@@H]1CCN(c2nccc(-c3cnn4ncccc34)n2)C1	JAK1	binding		1 µM	100
CN(C(=O)c1ccccc1)c1cc(N(C)c2ccc3c(c2)CCc2ccc(C(=O)NCCN4CCOCC4)cc2C3=O)ccc1F	JAK1 JH2	cell-free assay	competition with immobilised ligand	1 µM	88
CNC(=O)[C@@H]1CC[C@@H](n2c(-c3ccc4cnccc4c3)nc3ccc(C(=O)NCc4cccc(C(N)=O)c4)cc32)C1	JAK1 JH1	binding	competition with immobilised ligand	1 µM	88
O=C(NCCCN1CCOCC1)c1ccc(Nc2nccc(-c3cc4ccccc4s3)n2)cc1	JAK1 JH1	binding	competition with immobilised ligand	1 µM	39
COc1ncc2cc3ccccc3nc2c1C#N	JAK1 JH2	cell-free assay	competition with immobilised ligand	5 µM	67
CN(C)c1nccc(-c2cnc3ncccn23)n1	JAK1 JH1	cell-free assay	competition with immobilised ligand	1 µM	94
C[C@@H]1CN(c2cc(-c3n[nH]c4ccc(OC5(C)CC5)cc34)ncn2)C[C@H](C)O1	JAK1 JH2	cell-free assay	competition with immobilised ligand	0.1 µM	79
FC(F)(F)Oc1cccc(-c2cnc3ccc(-c4ccncc4)nn23)c1	JAK1 JH1	cell-free assay	competition with immobilised ligand	5 µM	100
O=C(NCCCN1CCOCC1)c1ccc(Nc2ncc(Cl)c(-c3ccc(Cl)s3)n2)cc1	JAK1 JH2	binding	competition with immobilised ligand	1 µM	46
C[C@@H]1CCN(c2nccc(-c3cnn4ncccc34)n2)C1	JAK1	binding		1 µM	62
CCS(=O)(=O)c1cc2cc(C[C@](O)(CC(C)(C)c3ccc(F)cc3C(N)=O)C(F)(F)F)[nH]c2cn1	JAK1 JH2	cell-free assay	competition with immobilised ligand	1 µM	95

SMILES	target	effect on	technique	tested at	remaining binding [%]
CN(C)c1ncc(F)c(-c2cnn3ncccc23)n1	JAK1	binding		1 µM	89
O=C(NCC1CCOCC1)c1n[nH]cc1NC(=O)c1c(F)cccc1F	JAK1 JH2	binding	competition with immobilised ligand	1 µM	90
COc1ccnn2ncc(-c3ccnc(N(C)C)n3)c12	JAK1	binding		1 µM	74
O=C(c1ccc(Nc2ncc(Cl)c(-c3cc4ccccc4s3)n2)cc1)N1CCC(N2CCCC2)CC1	JAK1 JH1	binding	competition with immobilised ligand	1 µM	9.3
F[C@@H]1CCN(c2nccc(-c3cnn4ncccc34)n2)C1	JAK1	binding		1 µM	100
NS(=O)(=O)c1cc(NC(=O)C2(c3ccccc3Cl)CC2)ccc1Oc1cccc(Cl)c1	JAK1 JH2	cell-free assay	competition with immobilised ligand	1 µM	76
O=C(c1ccc(Nc2nccc(-c3cc4ccccc4s3)n2)cc1)N1CCC(N2CCCC2)CC1	JAK1 JH2	binding	competition with immobilised ligand	1 µM	3.6
CN(C)c1nccc(-c2cnn3ncccc23)n1	JAK1 JH1	cell-free assay	competition with immobilised ligand	1 µM	69
Nc1ncc2c(n1)-c1c([nH]c3ccc(C#CC4CC4)cc13)CCCC2	JAK1 JH2	binding	competition with immobilised ligand	1 µM	97
Cc1nc(C2CCN(C(=O)c3ccc(OC(F)(F)F)cc3N)CC2)c2ncc(N3CCN(C)CC3)cc2n1	JAK1 JH1	cell-free assay	competition with immobilised ligand	1 µM	95
c1cncc(-c2cccc(Nc3nccc(NC4CCCCC4)n3)c2)c1	JAK1 JH2	binding	competition with immobilised ligand	10 µM	0.2
CCC(=O)N[C@H]1CC[C@@H](C(=O)N(C)c2ccc(-c3nc4ccccc4o3)cc2)C1	JAK1 JH2	cell-free assay	competition with immobilised ligand	1 µM	77
CN1CCN(c2ccc(Nc3nccc(-c4ccccc4)n3)cc2C(F)(F)F)CC1	JAK1	binding		10 µM	0.45
COc1cnc(Nc2cccc(S(N)(=O)=O)c2)nc1N1CCN(c2ccccc2)CC1	JAK1 JH2	binding	competition with immobilised ligand	1 µM	28
Cc1cnc(Nc2ccc(C(=O)N3CCC(N4CCCC4)CC3)cc2)nc1-c1cc2ccccc2s1	JAK1 JH1	binding	competition with immobilised ligand	1 µM	0
c1cnn2ncc(-c3ccnc(N4CCC45COC5)n3)c2c1	JAK1	binding		1 µM	67
